In ChEMBL document CHEMBL1134387, “Synthesis and biodistribution of a new oxo-technetium-99m bis(aminothiol) complex as a potential melanoma tracer” (J Med Chem, 2001):

Legend:
Assay type in all cases: ADME, organism-based
Mus musculus [1] = test: Biodistribution in tumor was determined at 1 hr in mice bearing C57B16 murine melanoma after (i.v.) administration; conditions: in vivo, iv
Method in brief: (§1)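 C57 mice carrying B16 melanotic melanoma, implanted s.c. as 5×10^5 viable cells. Tumours were palpable after 10 days. Mice received 0.74 MBq of the 99mTc-labeled complex by tail-vein injection. Groups of n = 3 were killed by exsanguination at each time point. Weighed tissue aliquots were gamma-counted immediately and expressed as decay-corrected %ID/g, mean ± sem.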

Mus musculus [2] = test: Tumor to lung radioactivity ratio was determined in mice at 3h after (iv) administration in presence of [125I]-BZA; conditions: in vivo
Mus musculus [3] = test: Tumor to lung radioactivity ratio was determined in mice at 6 hr after (iv) administration in presence of [125I]-BZA; conditions: in vivo
Mus musculus [4] = test: Tumor to lung radioactivity ratio was determined in mice at 1 hr after (iv) administration in presence of [125I]-BZA; conditions: in vivo
Mus musculus [5] = test: Tumor to lung radioactivity ratio was determined in mice at 24 hr after (iv) administration in presence of [125I]-BZA; conditions: in vivo
Mus musculus [6] = test: Tumor to blood radioactivity ratio was determined in mice at 6 hr after (iv) administration in presence of [125I]-BZA; conditions: tumour
Mus musculus [7] = test: Tumor to liver radioactivity ratio was determined in mice at 24 hr after (iv) administration in presence of [125I]-BZA; conditions: in vivo
Mus musculus [8] = test: Tumor to blood radioactivity ratio was determined in mice at 3h after (iv) administration in presence of [125I]-BZA; conditions: tumour
Mus musculus [9] = test: Biodistribution in tumor was determined at 24 hr in mice bearing C57B16 murine melanoma after (i.v.) administration; conditions: in vivo, iv; method in brief: as §1
Mus musculus [10] = test: Tumor to liver radioactivity ratio was determined in mice at 6 hr after (iv) administration in presence of [125I]-BZA; conditions: in vivo
Mus musculus [11] = test: Tumor to liver radioactivity ratio was determined in mice at 3h after (iv) administration in presence of [125I]-BZA; conditions: in vivo
Mus musculus [12] = test: Tumor to blood radioactivity ratio was determined in mice at 24 hr after (iv) administration in presence of [125I]-BZA; conditions: tumour
Mus musculus [13] = test: Biodistribution in tumor was determined at 6 hr in mice bearing C57B16 murine melanoma after (i.v.) administration; conditions: in vivo, iv; method in brief: as §1
Mus musculus [14] = test: Tumor to liver radioactivity ratio was determined in mice at 1 hr after (iv) administration in presence of [125I]-BZA; conditions: in vivo
Mus musculus [15] = test: Tumor to blood radioactivity ratio was determined in mice at 1 hr after (iv) administration in presence of [125I]-BZA; conditions: tumour
Mus musculus [16] = test: Biodistribution in tumor was determined at 3h in mice bearing C57B16 murine melanoma after (i.v.) administration; conditions: in vivo, iv; method in brief: as §1

## CCN(CC)CCNC(=O)c1ccc([125I])cc1
Mus musculus [1]
  ID/g: 6.75%
Mus musculus [2]
  Ratio: 0.69
Mus musculus [3]
  Ratio: 2.13
Mus musculus [4]
  Ratio: 0.62
Mus musculus [5]
  Ratio: 15.82
Mus musculus [6]
  Ratio: 17.58
Mus musculus [7]
  Ratio: 4.94
Mus musculus [8]
  Ratio: 7.79
Mus musculus [9]
  ID/g: 0.79%
Mus musculus [10]
  Ratio: 3.83
Mus musculus [11]
  Ratio: 1.1
Mus musculus [12]
  Ratio: 37.33
Mus musculus [13]
  ID/g: 3.53%
Mus musculus [14]
  Ratio: 1.12
Mus musculus [15]
  Ratio: 6.55
Mus musculus [16]
  ID/g: 3.85%
